According to ChEMBL document CHEMBL1124245, “Investigation of the structural parameters involved in the mu and delta opioid receptor discrimination of linear enkephalin-related peptides” (J Med Chem, 1988):
Numbered stars: 1 amine (or outer) side, 2 acyl side, 3 side chain; on linkers, the order of the positions; unused ones are H or OH. Square brackets hold non-standard residues; d marks the D form. Peptide text beside a SMILES is read from it. X1 = CC[C@H](O)[C@H](N[*:1])C(=O)[*:2]; azaGly = NNC(=O)O

Legend:
[1] = target: Opioid receptors; mu & delta (Homo sapiens, UniProt P41143+P35372); assay: Inhibition of electrically evoked contraction of guinea pig ileum (myenteric plexus;longitudinal muscle)[agonist action at mu 1 opioid receptors) and inhibition of electrically evoked contraction of mouse vas deferens (agonist action at delta 1 opioid receptor); type: functional, tissue-based
[2] = target: Mu-type opioid receptor (Cavia porcellus, UniProt P97266); assay: Inhibition of electrically evoked contraction of guinea pig ileum (myenteric plexus:longitudinal muscle preparation) by agonist action at mu 1 opioid receptors; type: functional, tissue-based
Chain of Mu-type opioid receptor (Cavia porcellus, UniProt P97266) (P97266 whole entry): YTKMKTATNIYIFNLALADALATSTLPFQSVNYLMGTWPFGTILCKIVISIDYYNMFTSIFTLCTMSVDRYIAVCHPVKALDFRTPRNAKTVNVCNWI
Procedure, shortened: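 Electrically stimulated guinea pig ileum twitch. IC50 for half-maximal inhibition taken from six to eight log dose-response curves, six concentrations each. [Met]enkephalin IC50 measured on the same preparation. Agonist IC50 multiplied by the mean [Met]enkephalin IC50 divided by that assay's [Met]enkephalin IC50.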

[3] = target: Mu-type opioid receptor (Rattus norvegicus, UniProt P33535); assay: Inhibition of [3H]DAGO binding to mu 1 opioid receptor in rat brain membranes; type: cell membranes
Chain of Mu-type opioid receptor (Rattus norvegicus, UniProt P33535) (P33535 whole entry): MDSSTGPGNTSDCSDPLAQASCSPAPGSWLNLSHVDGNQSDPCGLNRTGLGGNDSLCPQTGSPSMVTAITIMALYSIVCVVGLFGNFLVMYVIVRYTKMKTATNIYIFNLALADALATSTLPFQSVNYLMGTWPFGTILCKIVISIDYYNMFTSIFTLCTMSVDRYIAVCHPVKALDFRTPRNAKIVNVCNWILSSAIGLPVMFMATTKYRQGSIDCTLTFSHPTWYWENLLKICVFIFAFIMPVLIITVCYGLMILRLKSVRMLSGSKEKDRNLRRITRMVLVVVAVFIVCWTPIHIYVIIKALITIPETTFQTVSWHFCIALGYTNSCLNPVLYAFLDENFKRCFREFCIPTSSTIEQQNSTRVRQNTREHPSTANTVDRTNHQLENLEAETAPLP
Procedure, shortened: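 Rat brain membranes, 0.6–0.7 mg protein, in 50 mM Tris-HCl pH 7.4 with 1 nM [3H]DAGO. Incubated 40 min at 35 °C, then filtered and washed with cold buffer. Bound radioactivity counted by scintillation. Nonspecific binding taken with 10 µM levorphanol, triplicates. Nine unlabeled-ligand concentrations, Hill-plot fit, Ki by Cheng-Prusoff. Three to six independent determinations.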

[4] = target: T1, Delta-type opioid receptor (Rattus norvegicus, UniProt P33533); assay: Inhibition of [3H]DSLET binding to delta 1 opioid receptors in rat brain membranes; type: cell membranes
T1 sequence (P33533 whole entry): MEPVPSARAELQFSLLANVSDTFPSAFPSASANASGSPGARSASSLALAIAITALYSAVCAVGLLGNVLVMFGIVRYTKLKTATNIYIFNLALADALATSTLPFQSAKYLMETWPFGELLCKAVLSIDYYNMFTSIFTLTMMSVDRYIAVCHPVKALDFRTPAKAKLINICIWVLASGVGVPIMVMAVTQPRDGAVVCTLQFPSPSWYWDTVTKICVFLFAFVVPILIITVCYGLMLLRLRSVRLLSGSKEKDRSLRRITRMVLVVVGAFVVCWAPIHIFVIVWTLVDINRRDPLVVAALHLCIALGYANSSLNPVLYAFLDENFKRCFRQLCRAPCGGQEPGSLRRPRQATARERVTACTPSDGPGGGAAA

[5] = system: Mus musculus; assay: Analgesic potency in mice after icv injection and 10 min before exposing to hot plate; type: functional
Procedure, shortened: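 Albino mice, 24–28 g, given drug icv by hand (10 µL, modified 30-gauge needle). Jump latency timed on a 55 ± 0.2 °C hot plate 10 min later, experimenter blind. Cut-off 180 s = 100% analgesia. Percent analgesia = (Tt−Tc)/(180 s−Tc). 10 mice per point. AD50 and 95% confidence limits by Litchfield–Wilcoxon.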

[6] = organism: Mus musculus; assay: Inhibitory activity after protection from beta-CNS-induced inactivation in MVD; type: functional
[7] = organism: Mus musculus; assay: Inhibitory activity before protection from beta-CNS-induced inactivation in MVD; type: functional
[8] = target: T1, Delta-type opioid receptor; assay: Ability to inhibit the binding of [3H]DSLET to Opioid receptor delta 1 in rat brain membranes; type: cell membranes

Compound	IC50 [1]	IC50 [2] [nM]	Ki [3] [nM]	Ki [4] [nM]	dose [5] [pmol/mouse]	IC50 ([6]; Mus musculus) [nM]	IC50 ([7]; Mus musculus) [nM]	IC50 [6] [nM]	IC50 [7] [nM]	Ki [8] [nM]
CC(C)C[C@H](NC(=O)[C@H](Cc1ccccc1)NC(=O)CNC(=O)NNC(=O)[C@@H](N)Cc1ccc(O)cc1)C(=O)N[C@H](C(=O)O)[C@@H](C)O (H-Y[azaGly]GFLT-OH)	38 nM	14000	9790	395	–	–	–	–	–	–
CCN(C(=O)CNC(=O)[C@@H](C)NC(=O)[C@@H](N)Cc1ccc(O)cc1)C(C)CC(C)C (stereo partly specified)	1800 nM	216	35.5	3450	–	–	–	–	–	–
CC(C)C[C@H](NC(=O)[C@H](Cc1ccccc1)NC(=O)CNC(=O)[C@H](NC(=O)[C@@H](N)Cc1ccc(O)cc1)[C@H](C)O)C(=O)N[C@H](C(=O)O)[C@@H](C)O [listing 1 of 2 here]	–	–	–	–	50	–	–	–	–	–
CC(C)CC(C)NC(=O)CNC(=O)[C@@H](COC(C)(C)C)NC(=O)[C@@H](N)Cc1ccc(O)cc1 (stereo partly specified)	105 nM	111	13.7	39	–	–	–	–	–	–
CC(C)CC(C)NC(=O)CNC(=O)C(C)(C)NC(=O)[C@@H](N)Cc1ccc(O)cc1 (stereo partly specified)	4720 nM	1850	171	6880	–	–	–	–	–	–
CC(C)CC(C)NC(=O)CNC(=O)[C@@H](C)NC(=O)[C@@H](N)Cc1ccc(O)cc1 (stereo partly specified)	1050 nM	237	17	480	–	–	–	–	–	–
CC(C)C[C@H](NC(=O)[C@H](Cc1ccccc1)NC(=O)CNC(=O)[C@H](NC(=O)[C@@H](N)Cc1ccc(O)cc1)[C@H](C)O)C(=O)N1C[C@H](O)C[C@H]1C(=O)O	1.1 nM	88	43.8	7.6	252	–	–	–	–	–
CC(C)C[C@H](NC(=O)[C@H](Cc1ccccc1)NC(=O)CNC(=O)[C@@H](CO)NC(=O)[C@@H](N)Cc1ccc(O)cc1)C(=O)N[C@H](C(=O)O)[C@@H](C)O	–	406	–	4.8	130	0.65	0.38	–	–	–
CC(C)C[C@@H](C(=O)N[C@H](C(=O)O)[C@@H](C)O)N(C)C(=O)[C@H](Cc1ccccc1)NC(=O)CNC(=O)[C@H](NC(=O)[C@@H](N)Cc1ccc(O)cc1)[C@H](C)O	1.33 nM	224	157	30.7	–	–	–	–	–	–
CC(C)C[C@@H](C(=O)NCCO)N(C)C(=O)CNC(=O)[C@@H](C)NC(=O)[C@@H](N)Cc1ccc(O)cc1	3180 nM	379	116	3810	–	–	–	–	–	–
CC(C)C[C@@H](NC(=O)[C@H](Cc1ccccc1)NC(=O)CNC(=O)[C@@H](C)NC(=O)[C@@H](N)Cc1ccc(O)cc1)C(=O)O [DADLE]	–	–	–	–	12	–	–	–	–	–
CC(C)CCNC(=O)CNC(=O)[C@@H](C)NC(=O)[C@@H](N)Cc1ccc(O)cc1	3410 nM	323	10	1020	–	–	–	–	–	–
CC(C)C[C@H](NC(=O)[C@H](CC(C)C)NC(=O)[C@H](Cc1ccccc1)NC(=O)CNC(=O)[C@@H](CO)NC(=O)[C@@H](N)Cc1ccc(O)cc1)C(=O)O	2.45 nM	257	158	9.12	610	–	–	–	–	–
CC[C@H](O)[C@H](NC(=O)[C@@H](N)Cc1ccc(O)cc1)C(=O)NCC(=O)N[C@@H](Cc1ccccc1)C(=O)N[C@@H](CC(C)C)C(=O)N[C@H](C(=O)O)[C@@H](C)O (H-Y[X1]GFLT-OH)	0.05 nM	21.3	16	2.2	–	–	–	–	–	–
CC(C)C[C@H](NC(=O)[C@H](Cc1ccccc1)NC(=O)CNC(=O)[C@H](NC(=O)[C@@H](N)Cc1ccc(O)cc1)[C@H](C)O)C(=O)N[C@@H](CO)C(=O)O	0.25 nM	99	41.9	4.18	–	–	–	–	–	–
CC(C)C[C@H](NC(=O)[C@H](CC(C)C)NC(=O)[C@H](Cc1ccccc1)NC(=O)CNC(=O)[C@H](NC(=O)[C@@H](N)Cc1ccc(O)cc1)[C@H](C)O)C(=O)O	0.41 nM	260	38	2.65	–	–	–	–	–	–
CC(C)CC(C)NC(=O)CNC(=O)[C@H](C)NC(=O)[C@@H](N)Cc1ccc(O)cc1 (stereo partly specified)	>= 50000 nM	≥ 50000	–	–	–	–	–	–	–	–
CC(C)CC(C)NC(=O)CNC(=O)[C@@H](CO)NC(=O)[C@@H](N)Cc1ccc(O)cc1 (stereo partly specified)	990 nM	718	43	1370	–	–	–	–	–	–
CSCC[C@@H](NC(=O)[C@@H](N)Cc1ccc(O)cc1)C(=O)NCC(=O)NCCC(C)C	733 nM	154	15	600	–	–	–	–	–	–
CC(C)C[C@H](NC(=O)[C@H](Cc1ccccc1)NC(=O)CNC(=O)[C@H](NC(=O)[C@@H](N)Cc1ccc(O)cc1)[C@H](C)O)C(=O)N[C@H](C(=O)O)[C@@H](C)O [listing 2 of 2 here]	0.15 nM	460	25.3	–	–	–	–	0.22	0.13	–
C[C@@H](NC(=O)[C@@H](N)Cc1ccc(O)cc1)C(=O)NCC(=O)N(C)[C@@H](Cc1ccccc1)C(=O)NCCO [DAMGO]	–	11.5	–	–	1	2400	100	–	–	700
